These results are taken from publication PMC5902032 (European journal of medicinal chemistry, 2018).

pIC50: −log10 of the molar value. Where two headings read alike, the source gives them in different places.

In data set [1] the test system is P. falciparum D10 (CQ-S) strain. Put plainly: Antiplasmodial activity against D10 strain. Format: cell-based, Plasmodium falciparum. As to conditions: read-out: D10 IC50.
The test system of data set [2] is P. falciparum W2 (CQ-R) strain. Put plainly: Antiplasmodial activity against W2 strain. Format: cell-based, Plasmodium falciparum. As to conditions: read-out: W2 IC50.
The target in data set [3] is P. falciparum 3D7elo1-pfs16-CBG99 late-stage gametocytes. Put plainly: Gametocytocidal luciferase-based assay, 3D7elo1-pfs16-CBG99. As to conditions: read-out: GCT: 3D7elo1-pfs16-CBG99 IC50, 72 h. In kind it is cell-based, Plasmodium falciparum.
For data set [4], the system named is P. falciparum strain NF54 asexual blood stage parasites. Put plainly: NF54 asexual blood stage Sybrgreen DNA replication assay. Format: cell-based, Plasmodium falciparum. The conditions noted are these: read-out: NF54 IC50, CQ-S strain, 72 h. The method in brief:
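Asexual NF54 parasites were seeded at 0.83% parasitaemia and 1.5% haematocrit in RPMI1640 with 10% human serum. Serial dilutions were made from DMSO stocks in medium (final DMSO 0.1%). Plates were incubated 72 h at 37 °C under 3% O2 and 4% CO2. Growth was read as SYBR Green fluorescence.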

The target in data set [5] is P. falciparum NF54-HGL gametocytes. Put plainly: NF54-HGL gametocyte luciferase assay. The conditions noted are these: read-out: GCT: NF54-HGL IC50. In kind it is cell-based, Plasmodium falciparum. The method in brief: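 Gametocytes came from a flask inoculated with 1% asexual parasites at 5% haematocrit in RPMI1640 with 10% human serum. Asexual stages were cleared with 50 mM NAG on days 4–9. Mostly stage IV cells were Percoll-purified on day 11 and plated at 5000 per well (final DMSO 0.1%). After 72 h at 37 °C, 3% O2, 4% CO2, viability was read as ONE-Glo luminescence.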

Data set [6] concerns Langendorff-isolated rat hearts. Put plainly: Cardiac mechanical function and ECG in Langendorff-isolated rat hearts. The conditions noted are these: for Effect on left ventricular pressure (LVP): concentration-effect relationship; for Effect on coronary perfusion pressure (CPP): data not shown. The essentials:
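Rats heparinised (5000 U/kg) with xylazine (4 mg/kg), decapitated. Hearts perfused retrogradely via aorta at 10 mL/min with Krebs-Henseleit (95% O2-5% CO2, pH 7.4, 37 °C), equilibrated ≥20 min before drug. LVP by intraventricular latex balloon (end-diastolic 10 mmHg), systolic minus diastolic. CPP by inflow-line transducer. Surface ECG at 1 kHz: RR, HR, PQ, QRS, QT, Bazett-corrected QTc.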

The target in another data set is T1, PfPMT (Plasmodium falciparum, UniProt Q8IDQ9).
T1 sequence (Q8IDQ9 1-266): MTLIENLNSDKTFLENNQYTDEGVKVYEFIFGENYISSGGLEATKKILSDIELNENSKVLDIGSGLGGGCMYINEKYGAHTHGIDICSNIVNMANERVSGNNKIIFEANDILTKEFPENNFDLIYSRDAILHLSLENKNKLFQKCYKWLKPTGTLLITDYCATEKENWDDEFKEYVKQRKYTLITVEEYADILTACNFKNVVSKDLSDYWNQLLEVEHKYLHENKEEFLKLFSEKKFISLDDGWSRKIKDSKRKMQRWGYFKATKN
Put plainly: PfPMT radiochemical methyltransferase assay. As to conditions: 100 μM. Format: biochemical. The method in brief:
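Recombinant PfPMT was expressed in and purified from E. coli. Activity was measured radiochemically with 2 µg enzyme in 0.1 M Hepes-KOH pH 8.0, 2 mM Na2EDTA, 10% glycerol and 5% DMSO. The reaction contained 30 µM SAM (including 100 nCi [methyl-14C]SAM) and 55 µM phosphoethanolamine. Inhibitors were screened at 100 µM; values are mean ± SD, n = 3.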

Data set [7] relates to P. falciparum asexual and sexual stages. As to conditions: read-out: IC50 against P. falciparum asexual and sexual stages; cited from earlier work.
The test system of data set [8] is late stages Plasmodium gametocytes. As to conditions: read-out: in vitro IC50 against late stages Plasmodium gametocytes; different published assays; cited from earlier work.
The subject of data set [9] is male and female NF54 gametes. As to conditions: cited from earlier work.
For another data set, the system named is P. berghei liver stages. Put plainly: P. berghei liver-stage analysis in mouse primary hepatocytes. Format: cell-based, Plasmodium berghei. The essentials:
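Mouse primary hepatocytes were infected with 20'000 mCherry-expressing P. berghei ANKA sporozoites. From 2 h post-infection, cells received a range of test compound concentrations or a matching DMSO control, with medium and drug renewed at 24 h. At 48 h, parasite number and size in unfixed cells were measured by automated microscopy (n = 4, SD). Groups were compared by one-way ANOVA with Dunnett's test.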

For the next data set, the target named is Cav1.2 channels (Rattus norvegicus, UniProt P22002). Put plainly: Whole-cell patch-clamp of IBa1.2 in single rat tail artery myocytes. In kind it is cell-based. The conditions noted are these: 30 μM. The essentials: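 Rat tail artery myocytes were isolated enzymatically (collagenase, 37 °C, 40–45 min), kept at 4 °C and used within two days. Whole-cell patch-clamp was run at 20–22 °C. The external solution held 5 mM Ba2+ and 30 mM TEA; the pipette solution was Cs+-based (pCa 8.4, pH 7.4). IBa was evoked by 250-ms pulses to 0 mV from −50 mV at 0.067 Hz, with recording once current had stabilised.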
Cav1.2 channels, sequence (P22002 whole entry): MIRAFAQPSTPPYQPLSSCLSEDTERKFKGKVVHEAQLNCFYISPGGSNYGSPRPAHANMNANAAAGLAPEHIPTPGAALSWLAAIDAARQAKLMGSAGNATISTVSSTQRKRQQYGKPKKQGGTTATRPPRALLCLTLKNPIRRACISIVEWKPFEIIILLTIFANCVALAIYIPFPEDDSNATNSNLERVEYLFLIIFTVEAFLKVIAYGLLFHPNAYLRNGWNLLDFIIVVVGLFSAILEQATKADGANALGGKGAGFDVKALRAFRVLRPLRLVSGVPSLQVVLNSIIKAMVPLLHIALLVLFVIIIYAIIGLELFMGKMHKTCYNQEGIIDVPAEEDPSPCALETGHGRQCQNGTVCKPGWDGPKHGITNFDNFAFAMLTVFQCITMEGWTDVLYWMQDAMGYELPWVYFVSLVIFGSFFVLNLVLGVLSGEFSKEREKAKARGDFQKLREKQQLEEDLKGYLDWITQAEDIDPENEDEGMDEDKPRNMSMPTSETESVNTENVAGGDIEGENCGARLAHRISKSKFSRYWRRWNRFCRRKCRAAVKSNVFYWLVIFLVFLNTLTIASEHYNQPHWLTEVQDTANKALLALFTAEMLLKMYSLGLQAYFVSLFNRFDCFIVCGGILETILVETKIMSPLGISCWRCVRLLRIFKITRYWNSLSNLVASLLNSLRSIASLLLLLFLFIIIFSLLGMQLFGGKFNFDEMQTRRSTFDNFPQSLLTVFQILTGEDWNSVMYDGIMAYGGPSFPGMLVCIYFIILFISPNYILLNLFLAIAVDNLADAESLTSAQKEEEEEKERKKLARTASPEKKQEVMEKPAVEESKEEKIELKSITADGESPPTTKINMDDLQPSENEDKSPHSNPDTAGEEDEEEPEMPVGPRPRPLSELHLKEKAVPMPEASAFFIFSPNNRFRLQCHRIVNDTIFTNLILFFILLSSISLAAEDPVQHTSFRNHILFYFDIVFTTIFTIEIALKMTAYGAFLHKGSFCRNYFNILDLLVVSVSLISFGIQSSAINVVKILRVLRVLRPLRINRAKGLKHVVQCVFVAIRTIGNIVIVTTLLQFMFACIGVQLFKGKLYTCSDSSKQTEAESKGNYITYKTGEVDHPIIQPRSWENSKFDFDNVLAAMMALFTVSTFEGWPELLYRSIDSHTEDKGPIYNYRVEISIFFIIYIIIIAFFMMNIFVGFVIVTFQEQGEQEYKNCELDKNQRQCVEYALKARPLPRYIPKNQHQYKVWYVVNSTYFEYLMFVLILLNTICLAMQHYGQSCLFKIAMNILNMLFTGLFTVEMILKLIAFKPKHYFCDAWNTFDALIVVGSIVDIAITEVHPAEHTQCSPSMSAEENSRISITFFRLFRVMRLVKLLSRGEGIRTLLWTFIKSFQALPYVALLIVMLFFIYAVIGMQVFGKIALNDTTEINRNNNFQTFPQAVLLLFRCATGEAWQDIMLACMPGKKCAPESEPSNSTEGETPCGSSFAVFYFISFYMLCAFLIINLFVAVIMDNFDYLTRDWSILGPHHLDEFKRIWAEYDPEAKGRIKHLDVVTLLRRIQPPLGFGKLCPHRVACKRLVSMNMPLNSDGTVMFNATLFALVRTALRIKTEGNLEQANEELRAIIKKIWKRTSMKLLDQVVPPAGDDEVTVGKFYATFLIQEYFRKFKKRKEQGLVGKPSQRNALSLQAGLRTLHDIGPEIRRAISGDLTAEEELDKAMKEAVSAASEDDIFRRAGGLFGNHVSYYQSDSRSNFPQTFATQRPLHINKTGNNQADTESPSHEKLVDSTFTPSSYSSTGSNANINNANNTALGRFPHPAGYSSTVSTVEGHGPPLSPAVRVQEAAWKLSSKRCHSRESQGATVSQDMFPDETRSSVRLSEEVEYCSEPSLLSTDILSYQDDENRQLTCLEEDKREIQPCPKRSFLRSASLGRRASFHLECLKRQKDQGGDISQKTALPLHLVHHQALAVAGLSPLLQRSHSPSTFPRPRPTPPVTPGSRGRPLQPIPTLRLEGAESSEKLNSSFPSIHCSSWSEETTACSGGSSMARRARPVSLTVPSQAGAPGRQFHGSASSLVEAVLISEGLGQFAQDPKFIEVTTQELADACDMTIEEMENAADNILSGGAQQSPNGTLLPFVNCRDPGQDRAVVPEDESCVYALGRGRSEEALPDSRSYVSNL
Cav1.2 channels, sequence (P54290 25-944 partner limits assumed): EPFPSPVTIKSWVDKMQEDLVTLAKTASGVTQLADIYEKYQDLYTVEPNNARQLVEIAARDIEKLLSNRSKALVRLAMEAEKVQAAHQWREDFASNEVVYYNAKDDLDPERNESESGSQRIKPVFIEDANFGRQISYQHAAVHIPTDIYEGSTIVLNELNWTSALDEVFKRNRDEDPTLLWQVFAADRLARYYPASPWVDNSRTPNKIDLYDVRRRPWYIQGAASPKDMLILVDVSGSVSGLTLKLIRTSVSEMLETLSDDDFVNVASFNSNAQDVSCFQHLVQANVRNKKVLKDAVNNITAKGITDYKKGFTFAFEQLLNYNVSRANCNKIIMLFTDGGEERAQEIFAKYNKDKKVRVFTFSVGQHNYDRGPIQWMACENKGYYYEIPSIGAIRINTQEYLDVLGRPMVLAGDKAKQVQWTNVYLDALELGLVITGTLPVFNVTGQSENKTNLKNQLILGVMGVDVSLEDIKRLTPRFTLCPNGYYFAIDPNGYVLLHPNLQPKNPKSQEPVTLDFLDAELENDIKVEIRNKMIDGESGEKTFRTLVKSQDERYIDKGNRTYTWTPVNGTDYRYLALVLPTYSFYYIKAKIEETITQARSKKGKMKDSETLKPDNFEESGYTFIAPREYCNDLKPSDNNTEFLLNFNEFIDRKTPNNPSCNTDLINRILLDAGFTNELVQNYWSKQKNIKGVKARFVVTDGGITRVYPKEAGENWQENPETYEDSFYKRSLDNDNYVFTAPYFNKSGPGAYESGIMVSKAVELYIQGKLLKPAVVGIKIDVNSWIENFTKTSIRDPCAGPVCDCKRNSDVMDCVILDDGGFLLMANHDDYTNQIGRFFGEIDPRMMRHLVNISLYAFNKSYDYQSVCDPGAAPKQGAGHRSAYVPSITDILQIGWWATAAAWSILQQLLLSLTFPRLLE
Cav1.2 channels, sequence (P54290 945-1091 partner limits assumed): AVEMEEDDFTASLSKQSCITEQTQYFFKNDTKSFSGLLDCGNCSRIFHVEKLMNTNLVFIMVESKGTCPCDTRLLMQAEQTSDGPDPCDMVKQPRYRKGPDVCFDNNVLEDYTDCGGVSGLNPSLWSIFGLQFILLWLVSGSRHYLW
Cav1.2 channels, sequence (P54287 whole entry partner): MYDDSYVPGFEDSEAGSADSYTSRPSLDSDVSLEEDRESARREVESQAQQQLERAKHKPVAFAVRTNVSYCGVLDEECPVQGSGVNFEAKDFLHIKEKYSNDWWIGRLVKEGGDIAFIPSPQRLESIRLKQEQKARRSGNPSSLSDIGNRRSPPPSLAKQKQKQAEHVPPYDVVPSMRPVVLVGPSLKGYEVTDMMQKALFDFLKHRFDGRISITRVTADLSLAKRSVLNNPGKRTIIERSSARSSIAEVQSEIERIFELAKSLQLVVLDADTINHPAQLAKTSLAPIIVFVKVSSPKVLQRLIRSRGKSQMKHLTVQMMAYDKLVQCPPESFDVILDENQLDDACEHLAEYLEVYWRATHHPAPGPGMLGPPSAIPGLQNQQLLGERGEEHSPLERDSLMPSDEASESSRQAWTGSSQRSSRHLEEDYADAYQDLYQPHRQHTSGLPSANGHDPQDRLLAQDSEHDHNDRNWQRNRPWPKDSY
(The patch-clamp technique gives a direct electrical read-out from membranes.)

On to “1-(5-Bromobenzothiophen-2-yl)-N-(piperidin-4-ylmethyl)methanamine [Compound 32]”, for which the negative logarithm of the IC50 (pIC50) in data set [1] (CQ-S strain, 72 h, pLDH) is 6.00; in data set [2] (CQ-R strain, 72 h, pLDH), 5.82; in data set [3] (late-stage gametocytes (stage IV–V), luciferase), 5.85; in [4], 6.14; in data set [5] (gametocytes predominantly stage IV, 72 h, luminescence), 7.28.

As to `CCN(CC)CCCC(C)Nc1ccnc2cc(Cl)ccc12` (stereo not shown) [Chloroquine, reference compound], the negative-log IC50 (pIC50) in data set [1] (Plasmodium falciparum, D10, 72 h) was 7.59; in data set [2] (Plasmodium falciparum, W2, 72 h), 6.51.

In the case of `Clc1cc(Br)ccc1-c1ccc(CNCC2CCNCC2)o1` [Compound 1, 1-(5-(4-Bromo-2-chlorophenyl)furan-2-yl)-N-(piperidin-4-ylmethyl)methanamine], in data set [6], the Sinus arrhythmia is 3 out of 4, the “Effect on left ventricular pressure (LVP)” value is reported as “reduced left ventricular pressure (LVP) in a concentration-dependent manner” and the “Effect on coronary perfusion pressure (CPP)” value is listed as “leaving unaltered coronary perfusion pressure”. For the same compound, the “Inhibitory activity against PfPMT” value on PfPMT is given as “weak activity”. Further, the negative logarithm of the IC50 (pIC50) in data set [7] is above 6.00. The negative logarithm of the IC50 (pIC50) in [8] is above 6.00. In addition, the “Activity on male and female NF54 gametes” value in data set [9] was “activity on both male and female NF54 gametes”.

Consider `CN(C)CCCNCc1ccc(-c2ccc(F)c(Cl)c2)o1` [Compound 2, N-[(5-(3-chloro-4-fluorophenyl)furan-2-yl)methyl]-N′,N′-dimethylpropane-1,3-diamine, reference compound], for which the pIC50 in data set [8] is above 6.00.

For the compound `N#Cc1ccc(-c2ccc(CNCC3CCNCC3)o2)cc1` [Compound 24, 1-(5-(4-Cyanophenyl)furan-2-yl)-N-(piperidin-4-3ylmethyl)methanamine], the “Inhibitory activity against PfPMT” value at PfPMT is on record as “weak activity”.

Turning to `Clc1ccc(-c2ccc(CNCC3CCNCC3)o2)c(-c2ccccc2)c1` [Compound 25, 1-(5-(2-Phenyl-4-chlorophenyl)furan-2-yl)-N-(piperidin-4-ylmethyl)methanamine], the Parasite sizes result in the data set on P. berghei liver stages (48 hpi, mouse primary hepatocytes, different concentrations) is “Neither parasite numbers (Figure 2A) nor parasite sizes (Figure 2B) were significantly influenced”. The “Parasite numbers per well” value in the data set with P. berghei liver stages (48 h, mouse primary hepatocytes, different concentrations) is listed as “no liver stage activity”. In addition, the Detached cell formation entry with P. berghei liver stages (detached cells at 65 hpi vs 48 h number) is recorded as “Neither concentration tested significantly inhibited detached cell formation”. Moreover, in [6], the “Effect on left ventricular pressure (LVP)” value was “reduced left ventricular pressure (LVP) in a concentration-dependent manner” and the “Effect on coronary perfusion pressure (CPP)” value was “leaving unaltered coronary perfusion pressure”. Moreover, the “Effect on IBa1.2 current” value at Cav1.2 channels is recorded as “blocked the current”.

In the case of `C[N+](C)(CCCNCc1ccc(-c2ccc(Cl)cc2Br)o1)Cc1ccccc1.[Cl-]` [Compound 48, N-Benzyl-3-[(5-(4-chloro-2-bromophenyl)furan-2-yl-methyl)amino]-N,N-dimethylpropan-1-ammonium chloride], the “Inhibitory activity against PfPMT” value at PfPMT is reported as “weak activity”.

As for `CC[C@H](C)[C@H](NC(=O)[C@H]([C@@H](C)CC)N(C)C(C)=O)C(=O)N[C@H](C(=O)N[C@@H](CC(C)C)C(=O)[C@@]1(C)CO1)[C@@H](C)O` [Epoxomycin, reference compound], the pIC50 in data set [3] (Plasmodium falciparum) is 8.15; in data set [5] (Plasmodium falciparum, NF54, 72 h) it was 9.15.

The pIC50 is the negative decadic logarithm of the IC50, by convention in mol/L.
